A short description of data set [1]: Aqueous solubility at pH 7.4. Format: physicochemical. The method, boiled down:
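Aqueous solubility measured at pH 7.4, reported in µg/mL.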

The next data set has as its system Caco-2. The data set is described as follows: Antiproliferative activity against human Caco-2 cells. It is filed as functional, cell-based. The method, boiled down: (§1)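 Cell growth density monitored in Caco-2 (epithelial colorectal adenocarcinoma), LoVo (colon carcinoma) and PC3MM2/PC3 (prostate cancer) cultures; IC50 from means of two experiments.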
For the next data set, the system named is LoVo. Nature of the data set: Antiproliferative activity against human LoVo cells. Format: functional, cell-based. In outline:
as §1

Data set [2] has as its target Phosphatidylinositol 4,5-bisphosphate 3-kinase catalytic subunit gamma isoform (Homo sapiens, UniProt P48736). Nature of the data set: Inhibition of PI3Kgamma. In outline: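 Fluorescence polarization assays for PI3K-α (p110α) and PI3K-γ (p110γ) monitored PIP3 production.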
In data set [3] the target is Serine/threonine-protein kinase mTOR (Homo sapiens, UniProt P42345). Nature of the data set: Inhibition of mTOR. In outline: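 DELFIA-format mTOR kinase assay monitoring phosphorylation of His6-S6K substrate.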
The test system of another data set is PC-3. The data set is described as follows: Antiproliferative activity against human PC3 cells. It is filed as functional, cell-based. The method, boiled down: as §1
In a further data set the target is CYP3A4 (Homo sapiens, UniProt P08684). The data set is described as follows: Inhibition of CYP3A4 at 3 uM. It is filed as ADME.
Data set [4] deals with Phosphatidylinositol 4,5-bisphosphate 3-kinase catalytic subunit alpha isoform (Homo sapiens, UniProt P42336). Nature of the data set: Inhibition of PI3Kalpha.
Data set [5] can be described thus: Inhibition of PI3K in human PC3 cells assessed as inhibition AKT phosphorylation after 6 hrs by densitometry. Format: cell-based. The settings on record: PC-3, 6 h. In outline:
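PC-3 prostate cancer cells exposed to DMSO, 10 µM […] as positive control, or graded doses of test agent for 6 h. Lysates immunoblotted for Akt phosphorylated at Thr308 and for p-4EBP1. Inhibition assessed by densitometry of the p-Akt blots.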

Results on 26 compounds are retold here after ChEMBL document CHEMBL1156153, “Novel benzofuran-3-one indole inhibitors of PI3 kinase-alpha and the mammalian target of rapamycin: hit to lead studies” (Bioorg Med Chem Lett, 2010).

In general, solubility refers to the concentration that dissolves in the medium under given conditions. Low values mean little dissolved substance, high ones much dissolved substance. As a reminder, the IC50 is the concentration that gives 50% inhibition. What is called inhibition is the relative decrease from the control value, in per cent.

Values after ≈ are worked out from the molar mass of the structure shown.

Chain of Phosphatidylinositol 4,5-bisphosphate 3-kinase catalytic subunit alpha isoform (P42336 whole entry, canonical isoform): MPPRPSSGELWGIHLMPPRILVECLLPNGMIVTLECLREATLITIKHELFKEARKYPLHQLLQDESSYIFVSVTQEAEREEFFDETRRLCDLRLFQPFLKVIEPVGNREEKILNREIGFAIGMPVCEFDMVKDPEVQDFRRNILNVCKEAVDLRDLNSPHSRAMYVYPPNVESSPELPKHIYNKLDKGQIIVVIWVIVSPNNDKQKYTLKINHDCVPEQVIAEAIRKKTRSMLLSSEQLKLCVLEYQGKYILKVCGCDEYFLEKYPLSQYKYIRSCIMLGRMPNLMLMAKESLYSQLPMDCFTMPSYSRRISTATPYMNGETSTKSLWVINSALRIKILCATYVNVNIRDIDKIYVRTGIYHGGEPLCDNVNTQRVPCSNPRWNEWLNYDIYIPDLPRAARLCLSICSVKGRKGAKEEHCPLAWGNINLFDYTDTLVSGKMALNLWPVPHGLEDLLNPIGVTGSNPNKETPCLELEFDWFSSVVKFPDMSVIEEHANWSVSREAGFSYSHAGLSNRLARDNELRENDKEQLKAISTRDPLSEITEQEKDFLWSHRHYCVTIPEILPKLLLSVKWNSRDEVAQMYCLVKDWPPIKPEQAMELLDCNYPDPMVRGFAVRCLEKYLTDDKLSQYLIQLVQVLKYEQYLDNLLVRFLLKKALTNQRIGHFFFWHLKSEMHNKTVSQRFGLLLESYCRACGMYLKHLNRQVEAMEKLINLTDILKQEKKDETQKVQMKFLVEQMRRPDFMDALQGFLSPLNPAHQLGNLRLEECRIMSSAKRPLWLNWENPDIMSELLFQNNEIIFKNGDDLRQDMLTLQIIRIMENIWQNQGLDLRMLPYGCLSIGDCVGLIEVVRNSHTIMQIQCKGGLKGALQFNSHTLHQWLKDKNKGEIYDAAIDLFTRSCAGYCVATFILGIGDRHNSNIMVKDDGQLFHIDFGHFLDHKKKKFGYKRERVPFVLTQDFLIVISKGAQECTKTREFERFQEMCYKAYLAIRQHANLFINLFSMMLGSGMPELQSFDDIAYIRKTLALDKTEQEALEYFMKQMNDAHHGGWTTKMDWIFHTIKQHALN
Chain of CYP3A4 (P08684 whole entry, canonical isoform): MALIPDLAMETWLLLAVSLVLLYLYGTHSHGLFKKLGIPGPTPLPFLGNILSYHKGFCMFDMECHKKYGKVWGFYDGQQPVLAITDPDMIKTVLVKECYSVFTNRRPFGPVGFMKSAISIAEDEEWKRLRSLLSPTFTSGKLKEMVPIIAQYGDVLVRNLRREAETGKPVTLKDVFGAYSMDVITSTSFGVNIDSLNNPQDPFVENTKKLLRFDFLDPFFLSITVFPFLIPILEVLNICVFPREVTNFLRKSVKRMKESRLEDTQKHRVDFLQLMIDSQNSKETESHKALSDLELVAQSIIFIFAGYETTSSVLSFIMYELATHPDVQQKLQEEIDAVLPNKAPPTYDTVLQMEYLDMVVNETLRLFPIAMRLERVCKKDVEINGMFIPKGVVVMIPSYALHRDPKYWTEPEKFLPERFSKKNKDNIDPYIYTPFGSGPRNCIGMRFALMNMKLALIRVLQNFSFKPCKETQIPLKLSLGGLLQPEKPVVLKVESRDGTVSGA
Chain of Phosphatidylinositol 4,5-bisphosphate 3-kinase catalytic subunit gamma isoform (P48736 whole entry, canonical isoform): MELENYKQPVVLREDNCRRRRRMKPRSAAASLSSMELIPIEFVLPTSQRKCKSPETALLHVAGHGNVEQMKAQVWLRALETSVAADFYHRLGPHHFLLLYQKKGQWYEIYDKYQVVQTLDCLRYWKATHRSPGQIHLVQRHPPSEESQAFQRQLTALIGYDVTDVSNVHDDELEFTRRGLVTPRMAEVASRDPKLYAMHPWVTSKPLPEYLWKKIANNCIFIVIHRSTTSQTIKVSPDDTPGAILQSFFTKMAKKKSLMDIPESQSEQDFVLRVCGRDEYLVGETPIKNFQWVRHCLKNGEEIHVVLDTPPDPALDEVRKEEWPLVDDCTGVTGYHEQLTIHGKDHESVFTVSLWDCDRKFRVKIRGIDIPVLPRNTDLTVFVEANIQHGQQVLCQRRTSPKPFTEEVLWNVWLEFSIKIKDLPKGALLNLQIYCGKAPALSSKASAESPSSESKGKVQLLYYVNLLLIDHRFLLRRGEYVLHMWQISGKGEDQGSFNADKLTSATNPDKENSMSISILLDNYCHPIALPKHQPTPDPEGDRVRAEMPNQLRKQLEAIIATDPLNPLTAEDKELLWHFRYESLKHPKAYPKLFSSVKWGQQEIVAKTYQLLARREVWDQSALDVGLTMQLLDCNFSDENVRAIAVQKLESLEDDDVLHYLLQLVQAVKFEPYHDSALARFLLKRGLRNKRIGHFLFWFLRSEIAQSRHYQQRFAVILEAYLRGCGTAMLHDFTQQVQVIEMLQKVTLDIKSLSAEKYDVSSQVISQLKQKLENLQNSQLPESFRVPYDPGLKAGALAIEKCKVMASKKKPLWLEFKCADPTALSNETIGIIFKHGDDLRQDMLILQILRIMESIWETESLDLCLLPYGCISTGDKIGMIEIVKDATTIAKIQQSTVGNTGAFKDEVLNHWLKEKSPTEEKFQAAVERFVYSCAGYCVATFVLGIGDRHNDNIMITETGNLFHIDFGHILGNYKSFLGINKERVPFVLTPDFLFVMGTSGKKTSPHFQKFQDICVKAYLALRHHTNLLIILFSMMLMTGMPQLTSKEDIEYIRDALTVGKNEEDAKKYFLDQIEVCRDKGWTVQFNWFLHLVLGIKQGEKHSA

The compound `Cc1[nH]c2ccc(Br)cc2c1/C=C1\Oc2cc(O)cc(O)c2C1=O` gave a solubility in [1] of 1 µg/mL (≈ 2.59 µM).

Consider `COc1ccc2[nH]c(C)c(/C=C3\Oc4cc(O)cc(O)c4C3=O)c2c1`, for which the half-maximal inhibitory concentration (IC50) in the data set on Caco-2 was determined as 9000 nM; in the data set on LoVo, 3600 nM; in data set [2], 25 nM; in data set [3] it was 3 nM; in the data set with PC-3 it was 4000 nM; in data set [4] it was 3 nM. Besides, the concentration in solution in data set [1] (solubility) came to 1 µg/mL (≈ 2.96 µM). The same compound registered an inhibition at 3 µM on CYP3A4 of 79%.

Take `O=C1/C(=C/c2c(-c3ccccc3)[nH]c3ccccc23)Oc2cc(O)cc(O)c21`: the IC50 in data set [2] is 2780 nM; in data set [3], 130 nM; in data set [4], 1030 nM. The compound also registered a solubility in data set [1] of 1 µg/mL (≈ 2.71 µM).

With `O=C1/C(=C/c2c(-c3ccccn3)[nH]c3ccccc23)Oc2cc(O)cc(O)c21`, the IC50 in [3] stood at 22 nM; in data set [4] it was 3650 nM. In data set [1], the concentration in solution (solubility) came to 3 µg/mL (≈ 8.1 µM).

In data set [1], `O=C1/C(=C/c2c(-c3ccc(F)cc3)[nH]c3ccccc23)Oc2cc(O)cc(O)c21` yielded a solubility of 1 µg/mL (≈ 2.58 µM).

Turning to `COc1ccc2c(c1)c(/C=C1\Oc3cc(O)cc(O)c3C1=O)c(C)n2C`, the 50% inhibitory concentration (IC50) with Caco-2 came to 7200 nM; with LoVo, 2500 nM; in [2], 54 nM; in data set [3] it was 4 nM; in the data set with PC-3, 1300 nM; in [4], 7 nM. Besides, in [1], the concentration in solution (solubility) was 1 µg/mL (≈ 2.85 µM). Also, the inhibition at 3 µM on CYP3A4 was 75%.

In the case of `O=C1/C(=C/c2c(-c3ccc4ccccc4c3)[nH]c3ccccc23)Oc2cc(O)cc(O)c21`, in data set [1], the solubility was found to be 1 µg/mL (≈ 2.38 µM).

Turning to `COc1ccc2c(c1)c(/C=C1\Oc3cc(O)cc(O)c3C1=O)c(C)n2CCN1CCOCC1`, the IC50 with Caco-2 came out at 2000 nM; in the data set on LoVo it was 2300 nM; in data set [2] it was 155 nM; in [3] it was 9 nM; in the data set on PC-3, 1500 nM; in data set [4], 11 nM. The same compound registered a solubility in data set [1] of 6 µg/mL (≈ 13.3 µM). In addition, the inhibition at 3 µM on CYP3A4 worked out at 64%.

In the case of `COc1ccc2[nH]c(-c3ccccc3)c(/C=C3\Oc4cc(O)cc(O)c4C3=O)c2c1`, the 50% inhibitory concentration (IC50) with Caco-2 turned out to be 2100 nM; in the data set with LoVo it was 1200 nM; in data set [2], 11 nM; in [3], 10 nM; with PC-3, 800 nM; in [5], 385 nM. At CYP3A4, this compound returned an inhibition at 3 µM of 77%.

Turning to `Cn1c(-c2ccccc2)c(/C=C2\Oc3cc(O)cc(O)c3C2=O)c2ccccc21`, the IC50 in data set [3] came to 96 nM; in [4], 2670 nM. For the same compound, the concentration in solution in data set [1] (solubility) was 2 µg/mL (≈ 5.22 µM).

`COc1ccc2c(c1)c(/C=C1\Oc3cc(O)cc(O)c3C1=O)c(C)n2CCN1CCN(C)CC1`: the IC50 came out at 4700 nM in the data set on Caco-2; 2200 nM in the data set on LoVo; 473 nM in data set [2]; 11 nM in data set [3]; 2400 nM with PC-3; 5 nM in data set [4]. For the same compound, the concentration in solution in data set [1] (solubility) came to 30 µg/mL (≈ 64.7 µM).

As to `COc1ccc2c(c1)c(/C=C1\Oc3cc(O)cc(O)c3C1=O)c(C)n2CCN(C)C`, the 50% inhibitory concentration (IC50) in the data set with Caco-2 was 2800 nM; with LoVo it was 1700 nM; in data set [2], 283 nM; in data set [3], 18 nM; with PC-3 it was 1800 nM; in [4], 9 nM. The compound further came in with a solubility in [1] of 1 µg/mL (≈ 2.45 µM).

In the case of `COc1ccc2c(c1)c(/C=C1\Oc3cc(O)cc(O)c3C1=O)cn2CCCN(C)C`, the IC50 in data set [2] is 2420 nM; in [3], 2120 nM; in data set [4] it was 40 nM. The same compound returned a solubility in data set [1] of 32 µg/mL (≈ 78.3 µM).

With `Cn1cc(/C=C2\Oc3cc(O)cc(O)c3C2=O)c2ccccc21`, the IC50 in data set [3] was determined as 800 nM. For the same compound, the concentration in solution in [1] (solubility) came to 2 µg/mL (≈ 6.51 µM).

As for `O=C1/C(=C/c2c[nH]c3ccc(Cl)cc23)Oc2cc(O)cc(O)c21`, the solubility in data set [1] was determined as 1 µg/mL (≈ 3.05 µM).

As to `COc1ccc2c(c1)c(/C=C1\Oc3cc(O)cc(O)c3C1=O)cn2CCCN1CCN(CCO)CC1`, the results for the IC50 in data set [2], in data set [3] and in data set [4] were 1360 nM, 1650 nM and 37 nM, respectively. In [1], this compound came in with a solubility of 25 µg/mL (≈ 50.7 µM).

Turning to `COc1ccc2c(c1)c(/C=C1\Oc3cc(O)cc(O)c3C1=O)c(C)n2CCCN(C)C`, the IC50 in the data set on Caco-2 was determined as 9300 nM; with LoVo it was 5700 nM; in [2], 404 nM; in data set [3] it was 118 nM; with PC-3 it was 2800 nM. Further, in data set [1], the concentration in solution (solubility) came to 32 µg/mL (≈ 75.7 µM).

In turn, `O=C1/C(=C/c2c(-c3ccc(Cl)cc3)[nH]c3ccccc23)Oc2cc(O)cc(O)c21` gave a solubility in data set [1] of 1 µg/mL (≈ 2.48 µM).

Regarding `COc1ccc2[nH]cc(/C=C3\Oc4cc(O)cc(O)c4C3=O)c2c1`, the solubility in [1] amounted to 12 µg/mL (≈ 37.1 µM). Further, at CYP3A4, 3 µM produced 58% inhibition.

In the case of `COc1ccc2c(c1)c(/C=C1\Oc3cc(O)cc(O)c3C1=O)c(C)n2CCCN1CCOCC1`, the IC50 in the data set on Caco-2 worked out at 4700 nM; with LoVo, 4600 nM; in [2], 76 nM; in data set [3], 18 nM; with PC-3, 2400 nM; in data set [4] it was 8 nM. Besides, the solubility in data set [1] came to 1 µg/mL (≈ 2.15 µM). In addition, on CYP3A4, the inhibition at 3 µM came to 68%.

`COc1ccc2c(c1)c(/C=C1\Oc3cc(O)cc(O)c3C1=O)cn2CCCN1CCOCC1`: the results for the IC50 in data set [2], in data set [3] and in data set [4] were 646 nM, 430 nM and 42 nM, respectively. The same compound registered a solubility in [1] of 3 µg/mL (≈ 6.66 µM). On CYP3A4, this compound displayed an inhibition at 3 µM of 42%.

Consider `COc1ccc2[nH]c(-c3cccnc3)c(/C=C3\Oc4cc(O)cc(O)c4C3=O)c2c1`, for which the IC50 came out at 7500 nM with Caco-2; 4700 nM with LoVo; 9 nM in [2]; 1 nM in [3]; 1900 nM in the data set with PC-3; 1 nM in [4]. In [1], this compound showed a solubility of 1 µg/mL (≈ 2.5 µM). Further, 3 µM produced 57% inhibition at CYP3A4.

`COc1ccc2c(c1)c(/C=C1\Oc3cc(O)cc(O)c3C1=O)cn2C`: the IC50 in data set [2] was 587 nM; in data set [3], 62 nM; in data set [4], 106 nM. Also, the concentration in solution in [1] (solubility) came to 1 µg/mL (≈ 2.96 µM).

Turning to `COc1ccc2c(c1)c(/C=C1\Oc3cc(O)cc(O)c3C1=O)c(C)n2CCCN1CCN(C)CC1`, the IC50 in the data set on Caco-2 is 10000 nM; in the data set with LoVo it was 7500 nM; in data set [2], 402 nM; in [3], 153 nM; in the data set with PC-3, 9500 nM; in data set [4], 15 nM. The compound further yielded a solubility in [1] of 10 µg/mL (≈ 20.9 µM).

In the case of `COc1ccc2c(c1)c(/C=C1\Oc3cc(O)cc(O)c3C1=O)c(C)n2CCCN1CCN(CCO)CC1`, the IC50 is 10000 nM in the data set on Caco-2; 10000 nM in the data set on LoVo; 109 nM in data set [2]; 108 nM in data set [3]; 10000 nM with PC-3; 6 nM in [4]. In addition, in data set [1], the solubility was 36 µg/mL (≈ 70.9 µM).

Take `O=C1/C(=C/c2c[nH]c3ccccc23)Oc2cc(O)cc(O)c21`: the results for the IC50 in [3] and in data set [4] were 9200 nM and 6750 nM, respectively. For the same compound, in [1], the concentration in solution (solubility) came to 14 µg/mL (≈ 47.7 µM).
